# Experimental data taken from ChEMBL document CHEMBL1125740, “Heterocyclic quinones. 17. A new in vivo active antineoplastic drug: 6,7-bis(1-aziridinyl)-4-[[3-(N,N-dimethylamino)propyl]amino]-5,8- quinazolinedione” (J Med Chem, 1991).
# Where “and” joins values, the source holds several entries; their conditions need not be identical. Equal entries are not always repeated.
# Assays:
# [1] = test system: B16; assay: Compound was evaluated in vivo for antitumor activity against B16 melanoma after injecting the compound intravenously for median tumor burden; assay type: functional, Mus musculus
# Method in brief: (§1)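 30-60 mg tumor fragments implanted sc by trocar on day 0 into C57Bl/6-derived hosts (B16) or C3H/He-derived hosts (16/C). Drug given iv on days 6, 9 and 13 (B16) or 6, 9 and 12 (16/C), 10 mice per group. Tumors measured by caliper. T/C % taken from median tumor burden of treated vs control groups on day 15 (B16) or day 14 (16/C). Body weight change per mouse recorded at nadir.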
# [2] = test system: B16; assay: Compound was evaluated in vivo for antitumor activity against B16 melanoma 2 after injecting the compound intravenously median tumor burden; assay type: functional, Mus musculus
# [3] = Compound was evaluated in vivo for antitumor activity against Glasgow osteogenic sarcoma after injecting the compound intravenously for optimal dose; assay type: functional, Mus musculus
# Method in brief: (§2)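 Glasgow osteogenic sarcoma in C57Bl/6-derived hosts: 30-60 mg fragments implanted sc by trocar on day 0. Drug given iv on days 3, 6 and 9, 7 mice per group. Tumors measured by caliper. Median tumor burden recorded on day 10. Body weight change per mouse recorded at nadir. Toxicity-related deaths counted.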
# [4] = Compound was evaluated in vivo for antitumor activity against Glasgow osteogenic sarcoma after injecting the compound intravenously for toxicity related death.; assay type: functional, Mus musculus; method in brief: as §2
# [5] = test system: M5076; assay: Compound was evaluated in vivo for antitumor activity against M5076 after injecting the compound intravenously for percent T/C; assay type: functional, Mus musculus
# [6] = test system: M5076; assay: Compound was evaluated in vivo for antitumor activity against M5076 after injecting the compound intravenously for total dose.; assay type: functional, Mus musculus
# [7] = test system: L1210; assay: Compound was evaluated in vivo for antitumor activity after intraperitoneal administration against L1210(935) for mortality range at an optimal dose of 0.5 mg/kg/injection at 1,4,7,11day schedule.; assay type: functional, Mus musculus
# Method in brief: (§3)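 L1210 leukemia, maintained in DBA/2 mice, was given ip as 10⁵ cells on day 0 to F1 hybrid or strain-of-origin mice over 18 g, in groups of 8. Dosing was ip from day 1, and mortality was checked daily. Median day of death counts dying mice only. %ILS = 100×(treated − control median day of death)/control median. Tumor-free survivors were counted on day 60. Weight change is g/mouse at nadir.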
# [8] = test system: L1210; assay: Compound was evaluated in vivo for antitumor activity after intraperitoneal administration against L1210(935) for median day of death at an optimal dose of 0.1 mg/kg/injection at 1-4 day schedule.; assay type: functional, Mus musculus; method in brief: as §3
# [9] = test system: L1210; assay: Compound was evaluated in vivo for antitumor activity after intraperitoneal administration against L1210(935)for change in body weight at an optimal dose of 0.4 mg/kg/injection at 1-4 day schedule.; assay type: functional, Mus musculus; method in brief: as §3
# [10] = test system: L1210; assay: Compound was evaluated in vivo for antitumor activity after intraperitoneal administration against L1210(935)for change in body weight at an optimal dose of 0.5 mg/kg/injection at 1,4,7,11day schedule.; assay type: functional, Mus musculus; method in brief: as §3
# [11] = test system: L1210; assay: Compound was evaluated in vivo for antitumor activity after intraperitoneal administration against L1210(935) for total dose at an optimal dose of 0.125 mg/kg/injection at 1,4,7,11day schedule.; assay type: functional, Mus musculus; method in brief: as §3
# [12] = test system: L1210; assay: Compound was evaluated in vivo for antitumor activity after intraperitoneal administration against L1210(935) for tumor free survivors at an optimal dose of 0.25 mg/kg/injection at 1,4,7,11 day schedule.; assay type: functional, Mus musculus; method in brief: as §3
# [13] = test system: L1210; assay: Compound was evaluated in vivo for antitumor activity after intraperitoneal administration against L1210(935)for % increase in life span at an optimal dose of 0.2 mg/kg/injection at 1-4 day schedule.; assay type: functional; conditions: Mus musculus, L1210, ip; method in brief: as §3
# [14] = test system: L1210; assay: Compound was evaluated in vivo for antitumor activity after intraperitoneal administration against L1210(935)for % increase in life span at an optimal dose of 0.4 mg/kg/injection at 1-4 day schedule.; assay type: functional; conditions: Mus musculus, L1210, ip; method in brief: as §3
# [15] = Compound was evaluated in vivo for antitumor activity against Lewis Lung cercinoma after injecting the compound intravenously for percent T/C (value in parentheses indicates the day of evaluation); assay type: functional, Mus musculus
# [16] = test system: P388; assay: Compound was evaluated in vivo for antitumor activity after intraperitoneal administration against P388 (1313) for mortality range at an optimal dose of 0.2 mg/kg/injection; assay type: functional, Mus musculus
# [17] = test system: P388; assay: Compound was evaluated in vivo for antitumor activity after intraperitoneal administration against P388 (1313) for total dose at an optimal dose of 0.4 mg/kg/injection; assay type: functional, Mus musculus
# [18] = test system: P388; assay: Compound was evaluated in vivo for antitumor activity after intraperitoneal administration against P388/L-PAM(14) for median day of death at an optimal dose of 0.5 mg/kg/injection at 1,4,7,11 day schedule.; assay type: functional, Mus musculus
# [19] = test system: P388; assay: Compound was evaluated in vivo for antitumor activity after intraperitoneal administration against P388/L-PAM(14) for mortality range at an optimal dose of 0.25 mg/kg/injection at 1,4,7,11 day schedule.; assay type: functional, Mus musculus
# [20] = test system: P388; assay: Compound was evaluated in vivo for antitumor activity after intraperitoneal administration against P388/L-PAM(14) for tumor free survivors at an optimal dose of 0.2 mg/kg/injection at 1,2,3,4 day schedule.; assay type: functional, Mus musculus
# [21] = test system: P388; assay: Compound was evaluated in vivo for antitumor activity after intraperitoneal administration against P388/L-PAM(14) for tumor free survivors at an optimal dose of 0.5 mg/kg/injection at one day schedule on day 60; assay type: functional, Mus musculus
# [22] = test system: P388; assay: Compound was evaluated in vivo for antitumor activity after intraperitoneal administration against P388 (1303) for mortality range at an optimal dose of 0.75 mg/kg/injection; assay type: functional, Mus musculus
# [23] = test system: P388; assay: Compound was evaluated in vivo for antitumor activity after intraperitoneal administration against P388/L-PAM(14) for change in body weight at an optimal dose of 0.1 mg/kg/injection at 1,2,3,4 day schedule.; assay type: functional, Mus musculus
# [24] = test system: P388; assay: Compound was evaluated in vivo for antitumor activity after intraperitoneal administration against P388/L-PAM(14) for mortality range at an optimal dose of 0.5 mg/kg/injection at 1,4,7,11 day schedule.; assay type: functional, Mus musculus
# [25] = test system: P388; assay: Compound was evaluated in vivo for antitumor activity after intraperitoneal administration against P388 (1313) for mortality range at an optimal dose of 0.25 mg/kg/injection; assay type: functional, Mus musculus
# [26] = test system: P388; assay: Compound was evaluated in vivo for antitumor activity after intraperitoneal administration against P388/L-PAM(14) for % increase in life span at an optimal dose of 0.4 mg/kg/injection at 1,2,3,4 day schedule.; assay type: functional; conditions: Mus musculus, P388, ip
# [27] = test system: P388; assay: Compound was evaluated in vivo for antitumor activity after intraperitoneal administration against P388 (1313) for % increase in life span at an optimal dose of 0.4 mg/kg/injection; assay type: functional; conditions: Mus musculus, P388, ip
# [28] = test system: P388; assay: Compound was evaluated in vivo for antitumor activity after intraperitoneal administration against P388 (1313) for change in body weight at an optimal dose of 0.2 mg/kg/injection; assay type: functional, Mus musculus
# [29] = Compound was evaluated in vivo for antitumor activity against colon adenocarcinoma 38 after injecting the compound intravenously for total dose.; assay type: functional, Mus musculus
# [30] = Compound was evaluated in vivo for antitumor activity against mammary adenocarcinoma 16/C after injecting the compound intravenously for toxicity related death.; assay type: functional, Mus musculus; method in brief: as §1
# [31] = test system: P388; assay: Compound was evaluated in vivo for antitumor activity after intraperitoneal administration against P388 (1313) for change in body weight at an optimal dose of 0.25 mg/kg/injection; assay type: functional, Mus musculus
compound,measurement,setting,value
CN(C)CCCNc1ncnc2c1C(=O)C(N1CC1)=C(N1CC1)C2=O,Tumor burden,[1],2002 mg and 3807 mg
same,Tumor burden,[2],27 mg
same,Optimal dose,[3],0.36 mg/kg
same,Toxicity,[4],0
same,T/C,[5],58%
same,Total dose,[6],4 mg/kg
same,Mortality,[7],18 days
same,Median day of death,[8],14
same,Change in body weight,[9],0.3 g mouse-1
same,Change in body weight,[10],1.1 g mouse-1
same,Total dose,[11],0.5 mg/kg
same,Survivors,[12],0
same,ILS at 0.2 mg/kg,[13],27%
same,ILS at 0.4 mg/kg,[14],27%
same,T/C,[15],81%
same,Optimal dose,[16],28 mg/kg
same,Optimal dose,[17],1.6 mg/kg
same,Median day of death,[18],22.5
same,Mortality,[19],20 days
same,Survivors,[20],0
same,Survivors,[21],0
same,Mortality,[22],65 days
same,Change in body weight,[23],0.5 g mouse-1
same,Mortality,[24],32 days
same,Mortality,[25],27 days
same,ILS at 0.4 mg/kg,[26],43%
same,ILS at 0.4 mg/kg,[27],91%
same,Change in body weight,[28],1.3 g mouse-1
same,Total dose,[29],0.5 mg/kg
same,Toxicity,[30],0
same,Toxicity related death,[30],0
same,Change in body weight,[31],2.4 g mouse-1
